ChEMBL document CHEMBL4387722

Columns and labels:
[1] = Selectivity index, ratio of IC50 for human PTPN1 to IC50 for Mycobacterium tuberculosis PtpB
[2] = system: Mycobacterium tuberculosis; experiment: Antitubercular activity against Mycobacterium tuberculosis H37Rv after 5 days; format: functional, organism-based; settings: 120 h
HSP60/HSP10 = HSP60/HSP10 (Homo sapiens, UniProt P10809); experiment: Inhibition of human HSP60 expressed in Escherichia coli Rosetta 2(DE3)/human HSP10 expressed in Escherichia coli Rosetta 2(DE3) pLysS cells assessed as reduction in HSP60/HSP10-mediated denatured pig heart mitochondrial MDH refolding by measuring MDH enzyme activity using sodium mesoxalate as substrate after 40 to 60 mins by spectrometric analysis
Sequence of HSP60/HSP10 (P10809 whole entry): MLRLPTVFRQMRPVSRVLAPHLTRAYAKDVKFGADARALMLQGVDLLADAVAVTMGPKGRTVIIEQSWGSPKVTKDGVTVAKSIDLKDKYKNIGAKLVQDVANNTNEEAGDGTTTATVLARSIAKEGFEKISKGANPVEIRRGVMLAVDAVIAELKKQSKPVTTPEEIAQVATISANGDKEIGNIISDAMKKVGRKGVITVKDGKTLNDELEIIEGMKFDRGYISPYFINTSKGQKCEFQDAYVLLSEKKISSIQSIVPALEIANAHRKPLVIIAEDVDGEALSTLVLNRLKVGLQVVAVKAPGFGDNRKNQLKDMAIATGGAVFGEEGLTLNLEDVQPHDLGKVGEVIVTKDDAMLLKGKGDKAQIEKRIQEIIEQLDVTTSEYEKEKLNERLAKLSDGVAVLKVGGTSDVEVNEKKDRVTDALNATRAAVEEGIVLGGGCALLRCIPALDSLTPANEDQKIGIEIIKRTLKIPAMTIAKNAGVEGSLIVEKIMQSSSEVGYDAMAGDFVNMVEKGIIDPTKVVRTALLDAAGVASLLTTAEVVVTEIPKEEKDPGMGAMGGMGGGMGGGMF
Sequence of HSP60/HSP10 (P61604 whole entry, further chain): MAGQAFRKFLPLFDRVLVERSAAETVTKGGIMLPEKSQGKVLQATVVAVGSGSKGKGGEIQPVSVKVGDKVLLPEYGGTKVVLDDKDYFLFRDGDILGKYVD

[3] = Selectivity ratio of IC50 for inhibition of human HSP60 expressed in Escherichia coli Rosetta 2(DE3)/human HSP10 expressed in Rosetta 2(DE3) pLysS cells to IC50 for inhibition of Escherichia coli GroEL expressed in Escherichia coli DH5alpha/Escherichia coli GroES expressed in Escherichia coli BL21 (DE3)
Procedure, shortened: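 Ratio of IC50s from two analogous chaperonin-mediated refolding assays: human HSP60/10 and E. coli GroEL/ES each refold denatured malate dehydrogenase (dMDH). Refolding is followed through the recovered MDH enzymatic activity in a coupled read-out. IC50s come from dose-response testing. GroEL subunits are at 700 nM in the GroEL/ES assay.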

[4] = target: T1, Tyrosine-protein phosphatase non-receptor type 2 (Homo sapiens, UniProt P17706); experiment: Inhibition of human PTPN2 expressed in Escherichia coli Rosetta 2 (DE3) using pNPP as substrate after 45 mins by spectrophotometric method
T1 sequence (P17706 whole entry): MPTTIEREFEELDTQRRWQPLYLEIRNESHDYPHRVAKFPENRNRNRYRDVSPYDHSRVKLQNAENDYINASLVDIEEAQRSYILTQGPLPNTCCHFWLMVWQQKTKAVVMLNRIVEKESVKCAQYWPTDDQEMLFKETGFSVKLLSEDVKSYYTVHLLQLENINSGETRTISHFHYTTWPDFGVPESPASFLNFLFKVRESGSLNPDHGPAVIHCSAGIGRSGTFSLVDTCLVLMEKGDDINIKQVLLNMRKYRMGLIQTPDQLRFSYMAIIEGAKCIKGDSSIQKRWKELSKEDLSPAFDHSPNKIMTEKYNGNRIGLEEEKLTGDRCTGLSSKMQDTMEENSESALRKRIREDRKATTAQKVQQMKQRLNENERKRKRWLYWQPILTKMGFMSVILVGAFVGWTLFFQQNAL

[5] = target: T2, Phosphotyrosine protein phosphatase (Mycobacterium tuberculosis, UniProt A0A045ISB3); experiment: Inhibition of Mycobacterium tuberculosis His-tagged PtpB expressed in Escherichia coli Rosetta 2 (DE3) using pNPP as substrate after 30 mins by spectrophotometric method
T2 sequence (A0A045ISB3 whole entry): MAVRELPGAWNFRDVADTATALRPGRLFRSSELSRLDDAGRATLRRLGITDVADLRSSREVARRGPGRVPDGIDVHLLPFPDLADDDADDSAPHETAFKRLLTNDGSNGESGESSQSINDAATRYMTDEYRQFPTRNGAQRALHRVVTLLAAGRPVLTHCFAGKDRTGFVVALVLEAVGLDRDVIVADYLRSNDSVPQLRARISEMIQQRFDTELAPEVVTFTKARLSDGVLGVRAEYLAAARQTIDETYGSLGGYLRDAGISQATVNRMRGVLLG

[6] = system: Mycobacterium tuberculosis; experiment: Antitubercular activity against Mycobacterium tuberculosis H37Rv after 5 days at 200 uM relative to control; format: functional; settings: 120 h
Procedure, shortened: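 M. tuberculosis grown in liquid culture with compound at a fixed 200 μM for 5 days. Growth inhibition expressed as percent of control.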

E. coli GroEL/ES = E. coli GroEL/ES (Escherichia coli, UniProt P0A6F5); experiment: Inhibition of Escherichia coli GroEL expressed in Escherichia coliDH5alpha/Escherichia coli GroES expressed in Escherichia coli BL21 (DE3) assessed as reduction in GroEL/GroES-mediated denatured pig heart mitochondrial MDH refolding by measuring MDH enzyme activity using sodium mesoxalate as substrate after 20 to 40 mins by spectrometric analysis
Sequence of E. coli GroEL/ES (P0A6F5 whole entry, looked up): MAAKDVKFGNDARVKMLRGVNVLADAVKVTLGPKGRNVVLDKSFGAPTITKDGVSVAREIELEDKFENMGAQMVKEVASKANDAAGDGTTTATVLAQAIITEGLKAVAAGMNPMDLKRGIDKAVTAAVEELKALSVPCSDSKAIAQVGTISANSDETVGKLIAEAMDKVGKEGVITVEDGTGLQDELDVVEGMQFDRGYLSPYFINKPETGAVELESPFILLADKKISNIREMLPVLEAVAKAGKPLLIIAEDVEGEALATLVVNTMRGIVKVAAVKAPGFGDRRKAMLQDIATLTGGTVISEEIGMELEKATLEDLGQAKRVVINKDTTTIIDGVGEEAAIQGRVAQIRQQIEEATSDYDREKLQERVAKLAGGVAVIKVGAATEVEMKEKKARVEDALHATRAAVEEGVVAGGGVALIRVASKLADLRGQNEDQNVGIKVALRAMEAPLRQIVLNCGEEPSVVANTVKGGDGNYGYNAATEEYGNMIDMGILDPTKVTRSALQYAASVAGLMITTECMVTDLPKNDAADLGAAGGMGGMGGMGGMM

[7] = target: T3, Tyrosine-protein phosphatase non-receptor type 1 (Homo sapiens, UniProt P18031); experiment: Inhibition of human PTPN1 expressed in Escherichia coli Rosetta 2 (DE3) using pNPP as substrate after 45 mins by spectrophotometric method
T3 sequence (P18031 whole entry): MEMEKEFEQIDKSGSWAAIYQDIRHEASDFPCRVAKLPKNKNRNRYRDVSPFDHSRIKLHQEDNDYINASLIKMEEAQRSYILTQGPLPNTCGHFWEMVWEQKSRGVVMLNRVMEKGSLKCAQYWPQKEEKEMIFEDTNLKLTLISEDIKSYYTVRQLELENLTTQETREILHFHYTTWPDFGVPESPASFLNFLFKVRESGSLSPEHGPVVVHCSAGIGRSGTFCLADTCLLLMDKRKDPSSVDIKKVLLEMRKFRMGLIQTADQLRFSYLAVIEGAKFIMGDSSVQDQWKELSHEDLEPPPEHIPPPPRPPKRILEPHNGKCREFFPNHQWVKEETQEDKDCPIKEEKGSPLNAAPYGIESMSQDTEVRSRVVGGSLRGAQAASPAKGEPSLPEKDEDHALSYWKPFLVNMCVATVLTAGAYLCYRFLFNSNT

[8] = target: T4, Tyrosine-protein phosphatase non-receptor type 5 (Homo sapiens, UniProt P54829); experiment: Inhibition of human PTPN5 expressed in Escherichia coli Rosetta 2 (DE3) using pNPP as substrate after 45 mins by spectrophotometric method
T4 sequence (P54829 whole entry): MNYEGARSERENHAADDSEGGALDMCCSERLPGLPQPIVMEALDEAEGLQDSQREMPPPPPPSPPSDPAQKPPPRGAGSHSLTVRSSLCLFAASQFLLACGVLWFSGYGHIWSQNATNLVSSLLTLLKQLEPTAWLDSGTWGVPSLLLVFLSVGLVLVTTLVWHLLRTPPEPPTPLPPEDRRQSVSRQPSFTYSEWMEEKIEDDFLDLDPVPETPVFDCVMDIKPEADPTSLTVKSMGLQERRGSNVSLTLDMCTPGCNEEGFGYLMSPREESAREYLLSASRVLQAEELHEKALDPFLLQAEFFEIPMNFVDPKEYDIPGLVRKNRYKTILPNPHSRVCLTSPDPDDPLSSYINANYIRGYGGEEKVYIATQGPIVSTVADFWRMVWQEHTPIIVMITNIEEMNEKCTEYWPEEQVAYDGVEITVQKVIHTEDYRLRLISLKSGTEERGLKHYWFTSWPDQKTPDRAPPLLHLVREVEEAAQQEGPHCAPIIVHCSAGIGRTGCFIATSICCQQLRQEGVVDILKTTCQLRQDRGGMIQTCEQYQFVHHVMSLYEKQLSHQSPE

Structure (SMILES): O=S(=O)(Nc1ccc(-c2nc3cc(NS(=O)(=O)c4ccccc4)ccc3o2)cc1)c1ccccc1
- Ratio IC50 [1]: 1.3
- EC50 [2]: 28 µM
- IC50 (HSP60/HSP10): 80 µM
- Ratio IC50 [3]: 20
- IC50 [4]: 29 to 31 µM
- IC50 [5]: 18 µM
- inhibition at 200 µM [6]: 76%
- IC50 (E. coli GroEL/ES): 4 µM
- IC50 [7]: 24 µM
- IC50 [8]: 23 µM
